Data set [1] deals with T1, Cholesteryl ester transfer protein (Homo sapiens, UniProt P11597).
T1 sequence (P11597 whole entry): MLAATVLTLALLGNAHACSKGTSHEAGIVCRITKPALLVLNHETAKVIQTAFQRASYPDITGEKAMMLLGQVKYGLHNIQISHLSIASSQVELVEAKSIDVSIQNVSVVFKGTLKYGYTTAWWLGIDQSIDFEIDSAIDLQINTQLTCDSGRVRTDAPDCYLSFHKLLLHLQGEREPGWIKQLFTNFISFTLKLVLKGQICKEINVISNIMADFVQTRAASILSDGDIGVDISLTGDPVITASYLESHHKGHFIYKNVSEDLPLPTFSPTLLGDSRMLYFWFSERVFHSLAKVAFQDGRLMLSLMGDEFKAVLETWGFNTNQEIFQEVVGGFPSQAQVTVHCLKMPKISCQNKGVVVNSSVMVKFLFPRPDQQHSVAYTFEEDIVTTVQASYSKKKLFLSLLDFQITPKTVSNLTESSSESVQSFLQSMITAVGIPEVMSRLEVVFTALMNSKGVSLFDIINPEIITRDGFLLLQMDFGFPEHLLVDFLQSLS
Description: Inhibition of CETP assessed as cholesterol ester transfer after 4 hrs by microemulsion based fluorescence assay. The procedure, abridged:
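CETP-containing sample (1–3 µg CETP enriched from human plasma) incubated at 37 °C for 4 h with compound in DMSO and a liposome emulsion (1 vol donor, 1 vol buffer, 2 vol acceptor). Liposomes were made by dioxane injection into 50 mM Tris/HCl pH 7.3, 150 mM NaCl, 2 mM EDTA, then sonicated. Read-out was the fluorescence increase versus a DMSO control.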

Data set [2] has as its target T1, Cholesteryl ester transfer protein. Kind of data set: Inhibition of human plasma CETP assessed as cholesterol ester transfer after 24 hrs by fluorescence assay. It is filed as cell-free. In a few lines: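 Donor liposomes (12% v/v) and compound in DMSO (2% v/v) added to human plasma (86% v/v) and incubated at 37 °C for 24 h. Transfer was taken as the fluorescence change at 510/520 nm, compared with a DMSO control.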

Data set [3] shares this target. Description: Inhibition of human plasma CETP assessed as [3H]cholesterol ester transfer after 18 hrs by scintillation proximity assay. The class given is cell-free. The procedure, abridged: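 Scintillation proximity assay. HDL-³H-cholesteryl ester (~50,000 cpm) and biotin-LDL were incubated at 37 °C for 18 h with CETP (1 mg/ml stock) in […]/0.15 M NaCl/0.1% BSA/0.05% NaN₃ pH 7.4. Compound was dissolved in 10% DMSO/1% BSA. Streptavidin SPA beads were added with 1 h shaking, then scintillation counting. Buffer-only and CETP incubations served as controls.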
On the technique in general: In a scintillation proximity assay essentially only radioactivity close to the scintillant gives light.

The nature of data set [4]: Oral bioavailability in rat. It is filed as ADME, organism-based. As to conditions: in vivo.
A short description of data set [5]: Half life in dog plasma. The class given is ADME, organism-based, Canis lupus familiaris.
Data set [6] can be described thus: Half life in rat plasma. It is filed as ADME, organism-based.
The nature of data set [7]: Oral bioavailability in dog. The class given is ADME, organism-based, Canis lupus familiaris. As to conditions: in vivo.
A short description of data set [8]: Half life in mouse plasma. The class given is ADME, organism-based.

Molecules are shown by their SMILES.

For the molecule `CC1(C)Cc2nc(C3CCCC3)c(C(=O)c3ccc(C(F)(F)F)cc3)c(C3CCN(C(=O)OCc4ccccc4)CC3)c2[C@@H](O)C1`, in data set [1], the IC50 – broadly, the concentration that gives 50% inhibition – is 500 nM.
On to `CC1(C)Cc2nc(C3CCCC3)c(C(=O)c3ccc(C(F)(F)F)cc3)c(CN3CCCCC3)c2[C@@H](O)C1`, for which the IC50 in data set [1] turned out to be 15000 nM.
Take `CC1(C)Cc2nc(C3CCCC3)c(C(=O)c3ccc(C(F)(F)F)cc3)c(CCl)c2[C@@H](O)C1`: in data set [1], the IC50 stood at 15000 nM.
With `O=C(c1ccc(C(F)(F)F)cc1)c1c(C2CCCC2)nc2c(c1C1CCCCC1)[C@@H](O)CC1(CCC1)C2`, the IC50 in data set [1] came out at 55 nM.
With `CCC(C)c1c(C(=O)c2ccc(C(F)(F)F)cc2)c(C2CCCC2)nc2c1[C@@H](O)CC(C)(C)C2` (stereo not given in full), the IC50 in data set [1] was 2000 nM.
Consider `CC1(C)Cc2nc(C3CCCC3)c(C(=O)c3ccc(C(F)(F)F)cc3)c(CC(F)(F)F)c2[C@@H](O)C1`, for which the IC50 in data set [1] amounted to 3000 nM.
Regarding `CCOC(=O)c1c(C(=O)c2ccc(C(F)(F)F)cc2)c(C2CCCC2)nc2c1[C@@H](O)CC(C)(C)C2`, in data set [1], the IC50 is above 20000 nM.
Turning to `CC1(C)Cc2nc(C3CCCC3)c(C(=O)c3ccc(C(F)(F)F)cc3)c(C3CCNCC3)c2[C@@H](O)C1`, the IC50 in data set [1] was above 20000 nM.
Regarding `CC(C)c1nc2c(c(C3CCCCC3)c1[C@@H](O)c1ccc(C(F)(F)F)cc1)[C@@H](O)CC1(CCC1)C2`, the IC50 in data set [1] came out at 70 nM.
With `CC1(C)Cc2nc(C3CCCC3)c(C(=O)c3ccc(C(F)(F)F)cc3)c(C3CCCCC3)c2[C@@H](O)C1`, in data set [1], the IC50 is 60 nM.
As to `CC1(C)Cc2nc(C3CCCC3)c(C(=O)c3ccc(C(F)(F)F)cc3)c(N3CCCC3)c2[C@@H](O)C1`, the IC50 in data set [1] came to 4000 nM.
Take `CC(C)c1nc2c(c(C3CCCCC3)c1[C@@H](F)c1ccc(C(F)(F)F)cc1)[C@@H](O)CC(C)(C)C2`: the IC50 in data set [2] was found to be 75 nM; in data set [1], 30 nM; in data set [3] it was 23 nM.
With `CC1(C)Cc2nc(C3CCCC3)c([C@@H](F)c3ccc(C(F)(F)F)cc3)c(C3CCCCC3)c2[C@@H](O)C1`, the IC50 in data set [2] amounted to 50 nM; in data set [1] it was 25 nM; in data set [3], 7 nM. In addition, the figures for the bioavailability in data set [4] and in data set [7] were 44% and 74%, respectively. Moreover, the half-life (usually the time in which the quantity being followed falls by half) in data set [5] was 8.6 h; in data set [6] it was 7.2 h; in data set [8], 5 h.
`CC1(C)Cc2nc(C3CCCC3)c(Cc3ccc(C(F)(F)F)cc3)c(C3CCCCC3)c2[C@@H](O)C1`: the IC50 in data set [2] stood at 300 nM; in data set [1], 39 nM.
As to `CC(C)c1nc2c(c(C3CCCCC3)c1[C@@H](F)c1ccc(C(F)(F)F)cc1)[C@@H](O)CC1(CCC1)C2`, the IC50 in data set [2] worked out at 70 nM; in data set [1] it was 17 nM; in data set [3] it was 33 nM.
With `O[C@@H](c1ccc(C(F)(F)F)cc1)c1c(C2CCCC2)nc2c(c1C1CCCCC1)[C@@H](O)CC1(CCC1)C2`, in data set [1], the IC50 worked out at 100 nM.
On to `O[C@H]1CC2(CCC2)Cc2nc(C3CCCC3)c([C@@H](F)c3ccc(C(F)(F)F)cc3)c(C3CCCCC3)c21`, for which the IC50 in data set [2] worked out at 60 nM; in data set [1], 22 nM; in data set [3], 62 nM.
On to `CC1(C)Cc2nc(C3CCCC3)c([C@@H](F)c3ccc(C(F)(F)F)cc3)c(-c3ccc(F)cc3)c2[C@@H](O)C1`, for which, in data set [1], the IC50 was 31 nM.
For the molecule `CC(C)c1nc2c(c(-c3ccc(F)cc3)c1[C@@H](F)c1ccc(C(F)(F)F)cc1)[C@@H](O)CC1(CCC1)C2`, the IC50 in data set [1] was 24 nM.
`CCc1c(C(=O)c2ccc(C(F)(F)F)cc2)c(C2CCCC2)nc2c1[C@@H](O)CC(C)(C)C2`: the IC50 in data set [1] worked out at 4500 nM.
For the molecule `CC(C)c1nc2c(c(C3CCCCC3)c1C(=O)c1ccc(C(F)(F)F)cc1)[C@@H](O)CC1(CCC1)C2`, the IC50 in data set [1] worked out at 33 nM.
Same read-out and setting: to `CC1(C)Cc2nc(C3CCCC3)c(C(=O)c3ccc(C(F)(F)F)cc3)c(C3CC3)c2[C@@H](O)C1` belongs 3000 nM; to `CC1(C)Cc2nc(C3CCCC3)c(C(=O)c3ccc(C(F)(F)F)cc3)c(C3CCCC3)c2[C@@H](O)C1`, 90 nM.
In the case of `O=C(c1ccc(C(F)(F)F)cc1)c1c(C2CCCC2)nc2c(c1C1CCCC1)[C@@H](O)CC1(CCC1)C2`, the IC50 in data set [1] was 70 nM.
With `CC(C)c1nc2c(c(C3CCCCC3)c1C(=O)c1ccc(C(F)(F)F)cc1)[C@@H](O)CC(C)(C)C2`, the IC50 in data set [1] worked out at 70 nM.
For the molecule `CCCCCc1c(C(=O)c2ccc(C(F)(F)F)cc2)c(C2CCCC2)nc2c1[C@@H](O)CC(C)(C)C2`, the IC50 in data set [1] turned out to be 2000 nM.
For the molecule `CC(C)c1c(C(=O)c2ccc(C(F)(F)F)cc2)c(C2CCCC2)nc2c1[C@@H](O)CC(C)(C)C2`, the IC50 in data set [1] was 600 nM.
On the same count and under the same terms, to `CC(C)c1c(C(=O)c2ccc(C(F)(F)F)cc2)c(C2CCCC2)nc2c1[C@@H](O)CC1(CCC1)C2` belongs 300 nM; to `CCCc1c(C(=O)c2ccc(C(F)(F)F)cc2)c(C2CCCC2)nc2c1[C@@H](O)CC1(CCC1)C2`, 600 nM; to `CC(C)c1nc2c(c(C3CCCCC3)c1[C@@H](O)c1ccc(C(F)(F)F)cc1)[C@@H](O)CC(C)(C)C2` (relative stereo), 80 nM.
Regarding `CC1(C)Cc2nc(C3CCCC3)c([C@@H](O)c3ccc(C(F)(F)F)cc3)c(C3CCCCC3)c2[C@@H](O)C1` (relative stereo), the IC50 in data set [1] worked out at 100 nM.

Values taken from ChEMBL document CHEMBL1154929, “Novel tetrahydrochinoline derived CETP inhibitors” (Bioorg Med Chem Lett, 2010).
